Results on seven compounds are retold here after paper PMC11031320 (Cell chemical biology, 2024).

Entries after “also recorded” stand apart in the source; their conditions may differ. Where two headings read alike, the source gives them in different places. A value given as a limit tells only on which side of the number the result lay.

Series [1] has as its system 26S proteasome. Kind of series: Native gel in-gel Suc-LLVY-AMC hydrolysis, 26S band. It counts as cell-based, Plasmodium falciparum.
For series [2], the system named is 20S particles. Kind of series: Native gel in-gel Suc-LLVY-AMC hydrolysis, 20S band after SDS activation. In kind it is cell-based, Plasmodium falciparum.
Series [3] deals with T1, PfHsp90 (Plasmodium falciparum, UniProt Q8IC05). Description: FITC-geldanamycin competitive binding assay.
The subject of series [4] is PfHsp90. Description: FITC-geldanamycin competitive binding assay. To be noted: ratio of HsHsp90 to PfHsp90 affinity.
The target of series [5] is T2, HsHsp90 (Homo sapiens, UniProt P07900). Kind of series: FITC-geldanamycin competitive binding assay.
For series [6], the target named is wild-type (WT) HsHsp90 nucleotide-binding domain (NBD) (Homo sapiens, UniProt P07900). Kind of series: FITC-GA competition, wild-type HsHsp90 nucleotide-binding domain.
Series [7] deals with HsHsp90 NBD E25D/K112R (Homo sapiens, UniProt P07900, E25D/K112R). Description: FITC-GA competition, salt bridge double mutant HsHsp90 NBD. In kind it is binding.
Series [8] relates to HsHsp90 NBD L122I/G125S/A126G and Q23N. Description: FITC-GA competition, other HsHsp90 NBD variants. In kind it is binding, human. To be noted: compared to WT HsHsp90 NBD. In short, it runs like this:
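Fluorescence polarization displacement of 1.0 nM FITC-geldanamycin from each His-tagged human Hsp90 NBD variant (25 nM). Buffer was 20 mM HEPES pH 7.3, KCl, MgCl2, Na2MoO4, DTT, 0.01% NP-40. Test compound was dosed at 0–10 μM with 1% final DMSO. Plates were held overnight at 4 °C in the dark, then read at Ex 480/Em 535. Percent bound was normalized to protein-only and protein-free tracer controls. At least 4 independent determinations.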

Series [9] deals with P. falciparum 3D7. Kind of series: Asexual blood stage parasite inhibition assay. In kind it is cell-based. Particulars: Plasmodium falciparum, 3D7, 72 h, read-out: EC50, blood stage P. falciparum 3D7. The method, boiled down:
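Ring-stage 3D7 cultures (2% parasitemia, 1% hematocrit) were exposed to test compound at 0–50 μM (0.5% DMSO) for 72 h at 37 °C under 3% O2/5% CO2/92% N2. Controls were DMSO and quinacrine (1 μM). Cells were lysed in saponin/Triton X-100 buffer with 10X SYBR Green I and stained 24 h at RT in the dark. Fluorescence was read at Ex 485/Em 535 and normalized to controls. 2–3 replicates, 2–4 independent experiments.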

Series [10] deals with P. berghei ANKA. Kind of series: Liver stage parasite load in HuH7 cells. It counts as cell-based, Plasmodium berghei. Particulars: for EC50: Plasmodium berghei, Huh-7, 44 h, read-out: EC50, liver stage P. berghei; for relative P. berghei parasite load in HuH7 cells: at ~30 μM.
Series [11] relates to HuH7 cells. Kind of series: HuH7 host cell viability. It counts as cell-based, human. To be noted: at 10 μM.
Series [12] relates to P. falciparum proteasome. In kind it is biochemical, Plasmodium falciparum.
The target of series [13] is T1, PfHsp90. Particulars: cited from earlier work.
Series [14] deals with T2, HsHsp90. To be noted: read-out: Kd of FITC-GA to full-length HsHsp90; cited from earlier work.
For series [15], the system named is P. falciparum gametocytes (NF54 peg4-tdTomato). Description: Gametocyte inhibition assay. It counts as cell-based. Particulars: Plasmodium falciparum.
Setting [16] is: lysate treated with epoxomicin vs DMSO.
Where [17] appears, read: NF54, 24 h, read-out: early gametocyte viability.
The mark [18] stands for this setting: NF54, 240 h, read-out: late gametocyte viability.
The mark [19] stands for this setting: 10 μM, 3 hours, cycloheximide 50 μM co-treatment.

Turning to `CC[C@H](C)[C@H](NC(=O)[C@H]([C@@H](C)CC)N(C)C(C)=O)C(=O)N[C@H](C(=O)N[C@@H](CC(C)C)C(=O)[C@@]1(C)CO1)[C@@H](C)O` [epoxomicin], the 26S band entry in series [1] (setting [16]) is recorded as “reduced”. The “activated 20S band” value in series [2] (setting [16]) is “reduced”.
For the compound `CCOC(=O)NCc1ccc(-n2c(-c3cc(C(C)C)c(O)cc3O)n[nH]c2=S)cc1` [BX-2819], the Ki (commonly a dissociation constant, usually derived from enzyme kinetics or from competition with a known ligand) is 24 ± 4.4 nM in series [3], 49 ± 4.3 nM in [5], 19 ± 4 nM in series [6] and 13 ± 2.5 nM in series [7]. In series [3] (BX-2819 10 μM), the “displacement of FITC-GA from PfHsp90” value is “displaces FITC-GA”. Also, in series [4], the “selectivity to PfHsp90 over HsHsp90” value is 2.0 fold. For the same compound, the “change in affinity for other HsHsp90 NBD constructs” value in series [8] is reported as “unaltered”. The results for the EC50 in series [9] and in series [10] were 740 ± 34 nM and 1500 ± 410 nM, respectively. Besides, the “relative P. berghei parasite load in HuH7 cells” value in series [10] is listed as “near zero”. The “decrease of HuH7 viability” value in [11] is given as no more than 50%. Also, the “reaction rate compared to DMSO control” value in series [12] (100 μM BX-2819 with 3 μM purified PfHsp90) is listed as “not different from the DMSO control”. Also, the “Suc-LLVY-AMC hydrolysis in PfHsp90-treated samples” value in series [12] (BX-2819 10–100 μM with PfHsp90 3 μM) is recorded as “reduced hydrolysis in a dose-dependent manner; also recorded: negated the increased rate”.
For the compound `CO[C@H]1/C=C\C=C(/C)C(=O)NC2=CC(=O)C(NCCCCCCNC(=S)Nc3ccc(-c4c5ccc(=O)cc-5oc5cc(O)ccc45)c(C(=O)O)c3)=C(C[C@@H](C)C[C@H](OC)[C@H](O)[C@@H](C)/C=C(\C)[C@@H]1OC(N)=O)C2=O` [FITC-GA], the Kd (in general, the constant that tells how readily two partners part at equilibrium) in series [13] (read-out: Kd of FITC-GA to full-length PfHsp90) is 42 nM; in [14], 23 nM.
With `CC(C)C[C@H](NC(=O)[C@H](Cc1ccccc1)NC(=O)c1cnccn1)B(O)O` [bortezomib], the “Suc-LLVY-AMC hydrolysis in P. falciparum lysate” value in series [12] (bortezomib 25 μM, 180 min, compared to DMSO) was “significantly reduced; also recorded: decreased total hydrolysis”.
As to `COc1ccc2c(c1)[nH]c1c(C)nccc12` [harmine], in series [13], the affinity result is given as “micromolar”.
As for `CC[C@@H](C)Nc1cc(C(=O)NC2C[C@H]3CC[C@@H](C2)N3c2ccc(C(=O)C3CC3)cn2)c(C)cc1C(N)=O` (stereo partly drawn) [XL888], the Ki in series [3] is 27 ± 7.8 nM; in series [5], 130 ± 30 nM; in series [6], 68 ± 23 nM; in [7] it was 9.6 ± 1.6 nM. For the same compound, the “selectivity to PfHsp90 over HsHsp90” value in series [4] is listed as 4.8 fold. Further, in [7], the “improvement in affinity to E25D/K112R double mutant compared to WT HsHsp90 NBD” value is 7 fold. Also, the “change in affinity for other HsHsp90 NBD constructs” value in series [8] is given as “no significant differences”. Also, the half-maximal effective concentration (EC50) (as a rule, the concentration giving half of the maximal effect) turned out to be 330 ± 110 nM in series [9] and 240 ± 45 nM in series [10]. Besides, the “relative P. berghei parasite load in HuH7 cells” value in series [10] is on record as “near zero”. Further, in series [11], the “decrease of HuH7 viability” value is reported as no more than 50%.
For the compound `COC1=C2C[C@@H](C)C[C@H](OC)[C@H](O)[C@@H](C)/C=C(\C)[C@H](OC(N)=O)[C@@H](OC)/C=C\C=C(/C)C(=O)NC(=CC1=O)C2=O` [geldanamycin], in series [15] (setting [17]), the viability (commonly a per cent measure of how many cells are alive, often set against a control) at 1 µM was determined as 37% and the viability at 10 µM came to 16%. Moreover, in series [15] (setting [18]), the viability at 1 µM was 71% and the viability at 10 µM turned out to be 56%. For the same compound, the “proportion of active 26S proteasomes compared to DMSO control” value in series [1] (setting [19]) was determined as 63%. Besides, the “latent 20S particles (after activation) compared to DMSO control” value in [2] (setting [19]) is given as 158%.
